Eleven molecules from ChEMBL document CHEMBL1126685, “Bronchodilator activity of xanthine derivatives substituted with functional groups at the 1- or 7-position” (J Med Chem, 1993) can be followed below.

Series [1] can be described thus: Bronchoselectivity expressed as ratio of stimulatory activity in the right atrium (EC15) to relaxant activity in the tracheal muscle (EC50). In kind it is functional, Cardiac atrium.
The target of series [2] is cyclic AMP phosphodiesterase (guinea pig). Briefly: Inhibition of cyclic AMP-phosphodiesterase ( PDE) in the supernatant of tracheal muscle homogenate.
In series [3] the target is Adenosine A2 receptor (guinea pig). Nature of the series: Binding affinity against adenosine A2 receptor of striatal membrane using [3H]CGS-21680 as a radioligand.
Series [4] is described as follows: Bronchoselectivity expressed as ratio of positive chronotropic action (ED15) to bronchodilator action (ED50).
The target in series [5] is T1, Adenosine receptor A1 (Cavia porcellus, UniProt P47745).
T1 sequence (P47745 whole entry): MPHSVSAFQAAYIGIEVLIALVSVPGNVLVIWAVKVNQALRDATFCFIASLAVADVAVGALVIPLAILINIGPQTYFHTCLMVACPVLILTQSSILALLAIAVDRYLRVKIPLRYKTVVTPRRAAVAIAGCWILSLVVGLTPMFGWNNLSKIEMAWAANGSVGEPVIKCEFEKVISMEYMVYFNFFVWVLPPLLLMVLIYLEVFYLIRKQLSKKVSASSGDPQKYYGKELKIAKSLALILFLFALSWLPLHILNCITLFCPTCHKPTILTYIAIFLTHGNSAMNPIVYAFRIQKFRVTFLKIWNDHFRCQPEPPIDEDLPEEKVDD
Briefly: Binding affinity against adenosine A1 receptor of cerebral cortex using [3H]CPX as a radioligand. In kind it is tissue-based.

The species named for series [6] is Cavia porcellus. Nature of the series: Effective concentration required in vitro for heart stimulation (right atrium) in guinea pig. It counts as functional. To be noted: Cardiac atrium. Put shortly:
(§1)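 Isolated right atrium of male Hartley guinea pigs, 25 °C Krebs-Henseleit gassed 95% O2–5% CO2, 0.5 g tension; cumulative concentrations; beating rate via cardiometer triggered by isometric contraction. EC15 = concentration raising rate 15% above unstimulated; 3–5 experiments.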

The subject of series [7] is Cavia porcellus. Briefly: Bronchodilatory effect, 50% inhibition of spasmogen-induced response in male Hartley guinea pigs on intraduodenal administration. In kind it is functional. Put shortly: (§2)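 Urethane-anesthetized (1.5 g/kg ip), ventilated male Hartley guinea pigs; compound suspended in 0.5% carboxymethylcellulose given intraduodenally 5 min before iv acetylcholine 40 μg/kg (jugular, every 15 min, after three stable responses); Konzett–Rossler overflow bronchospasm and carotid-pulse heart rate followed 110 min.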

The test system of series [8] is Cavia porcellus. Nature of the series: Positive chronotropic effect, 15% increase in heart rate of male Hartley guinea pigs on intraduodenal administration (mean of 3-5 animals). In kind it is functional. Put shortly: as §2
Series [9] is filed under the species Cavia porcellus. Nature of the series: Effective concentration required in vitro for tracheal muscle (from male Hartley guinea pigs) relaxation. Conditions: Trachea. It counts as functional. Put shortly:
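Tracheal ring chains from male Hartley guinea pigs (300–500 g), 37 °C Krebs-Henseleit pH 7.4, 95% O2–5% CO2, 0.5 g tension, spontaneous tone; cumulative compound addition, isotonic recording.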

Series [10] can be described thus: Bronchoselectivity, ratio of positive chronotropic action (ED15) to bronchodilator action (ED50). In kind it is functional.
The species named for series [11] is Cavia porcellus. Briefly: In vitro guinea pig heart stimulation (right atrium). To be noted: Cardiac atrium. In kind it is functional. Put shortly: as §1
Series [12] deals with T1, Adenosine receptor A1. Nature of the series: Binding affinity against Adenosine A1 receptor of cerebral cortex using [3H]-CPX. It counts as tissue-based.

Regarding `C=CCCn1c(=O)c2[nH]cnc2n(CCC)c1=O`, the Selectivity in series [1] was 22.5; in series [4], 6. Moreover, the Ki in [2] came out at 14.6 µM; in series [3] it was 3.2 µM; in series [5], 0.06 µM. In addition, in series [6], the EC15 amounted to 4.5 µM. The same molecule gave an ED50 in [7] of 1.84 mg/kg. Moreover, in series [8], the ED15 stood at 11 mg/kg. In series [9], this molecule had an EC50 of 0.2 µM.

Turning to `CCCn1c(=O)n(CCCOC)c(=O)c2[nH]cnc21`, the Selectivity in series [1] stood at 10.8; in series [10], 14.9. The Ki in series [2] worked out at 48.7 µM; in series [3] it was 15.7 µM; in series [5], 12.4 µM. This molecule came in with an EC15 in series [6] of 31.3 µM. Further, the 50% effect level in series [7] (ED50) was put at a dose of 0.72 mg/kg. The same molecule displayed an ED15 in series [8] of 10.7 mg/kg. Also, in series [9], a half-maximal effect (EC50) was put at 2.9 µM.

In the case of `CCCn1c(=O)n(C)c(=O)c2c1ncn2CC(C)=O`, the figures for the Selectivity in series [1] and in [10] were 19.7 and 20.1, respectively. Also, the results for the Ki in series [2], in series [3] and in [5] were 20.7 µM, greater than 200 µM and 95.7 µM, respectively. The EC15 in series [6] came to 37.5 µM. In series [7], this molecule came in with a median effective dose (ED50) of 1.49 mg/kg. Besides, the ED15 in series [8] was 30 mg/kg. The EC50 in series [9] was 1.9 µM.

For the molecule `CCCn1cnc2c1c(=O)n(C)c(=O)n2CCC`, the figures for the Selectivity in [1] and in [10] were 20 and greater than 3.6, respectively. In series [3], this molecule had an inhibition constant (Ki) of 43.8 µM. This molecule also yielded an EC15 in series [6] greater than 100 µM. The molecule also had a 50% effective dose (ED50) in series [7] of 27.5 mg/kg. Moreover, in series [8], the ED15 was greater than 100 mg/kg. Besides, the EC50 in series [9] is 5 µM.

As for `CCCn1c(=O)n(CCCCC(C)=O)c(=O)c2[nH]cnc21`, the values for the Selectivity in series [1] and in [10] were 62 and 5.3, respectively. Also, the inhibitory constant (Ki) came to 16.4 µM in series [2] and 23.1 µM in [5]. This molecule also displayed an EC15 in series [6] of 3.6 µM. This molecule yielded a 50% effective dose (ED50) in series [7] of 2.55 mg/kg. The molecule also had an ED15 in series [8] of 13.5 mg/kg. Further, in [9], the midpoint of the response, the EC50, lay at 0.06 µM.

On to `CC(=O)CCCCn1c(=O)c2c(ncn2C)n(C)c1=O` [PENTOXIFYLLINE], for which, in series [5], the inhibition constant Ki was found to be 180 µM. Moreover, the EC15 in series [6] is 52.4 µM. The 50% effective dose (ED50) in [7] worked out at 43 mg/kg. The molecule also registered an ED15 in series [8] of 39.4 mg/kg. In [9], this molecule returned a half-maximal effective concentration (EC50) of 28.3 µM.

Consider `CCCCn1c(=O)c2c(ncn2CC(C)=O)n(CCCC)c1=O` [DENBUFYLLINE], for which, in series [11], the EC15 turned out to be 6 µM. In series [7], this molecule showed a 50% effective dose (ED50) of 5.9 mg/kg. This molecule showed a Ki in series [12] of 16.5 µM. The ED15 in series [8] came to 90 mg/kg. The molecule also showed a 50% effective concentration (EC50) in series [9] of 0.01 µM.

For `CCCn1c(=O)n(C)c(=O)c2[nH]cnc21`, the Selectivity in series [1] turned out to be 2.1; in [10] it was 1.3. In addition, in series [3], the inhibition constant (Ki) stood at 8 µM. In [6], this molecule had an EC15 of 3.3 µM. Moreover, in series [7], the median effective dose (ED50) was 4.44 mg/kg. The molecule further showed an ED15 in series [8] of 5.7 mg/kg. The molecule also displayed a concentration giving a half-maximal response (EC50) in series [9] of 1.6 µM.

As to `CCCn1c(=O)n(CCOCC)c(=O)c2[nH]cnc21`, the values for the Selectivity in series [1] and in [10] were 361 and 11.8, respectively. Besides, the Ki stood at 22.3 µM in series [2], 12 µM in series [3] and 1.9 µM in series [5]. The molecule also had an EC15 in series [6] of 25.3 µM. The ED50 in series [7] was found to be 1.7 mg/kg. Also, in series [8], the ED15 turned out to be 20 mg/kg. In addition, in series [9], the midpoint of the response, the EC50, lay at 0.07 µM.

On to `CCCn1c(=O)n(CCN(C)C)c(=O)c2[nH]cnc21`, for which the Selectivity is 37 in [1] and greater than 17.7 in series [10]. Besides, the inhibition constant (Ki) was 9 µM in series [2], greater than 200 µM in series [3] and 4.3 µM in [5]. In series [6], this molecule gave an EC15 greater than 100 µM. In series [7], this molecule gave an ED50 of 5.65 mg/kg. The molecule also showed an ED15 in series [8] greater than 100 mg/kg. In series [9], this molecule came in with an EC50 of 2.7 µM.

On to `CCCn1c(=O)n(C)c(=O)c2c1ncn2CCOCC`, for which the figures for the Selectivity in [1] and in [10] were 21.7 and 2.1, respectively. Moreover, the inhibition constant (Ki) in series [2] came out at 136 µM; in series [3], 22.9 µM; in series [5], 24.3 µM. Moreover, the EC15 in series [6] was greater than 100 µM. Also, in series [7], the 50% effective dose (ED50) worked out at 12.1 mg/kg. Moreover, the ED15 in series [8] was 25.2 mg/kg. The molecule further displayed a concentration for a half-maximal effect (EC50) in series [9] of 4.6 µM.

For orientation: Ki means a dissociation constant, usually derived from enzyme kinetics or from competition with a known ligand. One may read the ED50 as the dose that gives a 50% effect, or the effect in half of the subjects. Higher therefore signals a need for a large dose. The EC50 is the concentration that produces a half-maximal response. A lower EC50 goes with higher potency in that assay.
